We go through 8 compounds from ChEMBL document CHEMBL2401735, “Synthesis and cytotoxicity of novel (thiazol-2-yl)hydrazine derivatives as promising anti-Candida agents” (Eur J Med Chem, 2013).

As usually defined, the MIC is the lowest concentration that inhibits growth of the organism.

Converted amounts (≈) assume the structure as drawn.

Experiment [1] has as its system [Candida] sake. In words: Anticandida activity against Candida sake clinical isolate assessed as growth inhibition after 24 hrs by broth microdilution method. Format: functional. As to conditions: Fermentozyma sake. Summed up: (§1)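 Clinical Candida isolates subcultured for purity and optimal growth before testing; compounds dissolved in DMSO. Broth microdilution per NCCLS in Sabouraud dextrose broth, serial dilutions, inoculum about 10³/mL, with growth control and medium-only control; 24 h incubation at 37 °C. MIC is the lowest concentration giving complete visible inhibition.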
In general terms: Dilution methods test growth across graded concentrations, often in twofold steps.

In experiment [2] the test system is Candida parapsilosis. In words: Anticandida activity against Candida parapsilosis clinical isolate assessed as growth inhibition after 24 hrs by broth microdilution method. The experiment is classed as functional. Particulars: Lodderomyces parapsilosis. The essentials: as §1
Experiment [3] concerns Pichia kudriavzevii. In words: Anticandida activity against Candida krusei clinical isolate assessed as growth inhibition after 24 hrs by broth microdilution method. Format: functional. Summed up: as §1
Experiment [4] relates to Candida tropicalis. Put plainly: Anticandida activity against Candida tropicalis clinical isolate assessed as growth inhibition after 24 hrs by broth microdilution method. The experiment is classed as functional. The essentials: as §1
For experiment [5], the system named is Nakaseomyces glabratus. In words: Anticandida activity against Candida glabrata clinical isolate assessed as growth inhibition after 24 hrs by broth microdilution method. The experiment is classed as functional. Summed up:
as §1

Experiment [6] deals with Candida albicans. In words: Anticandida activity against Candida albicans clinical isolate assessed as growth inhibition after 24 hrs by broth microdilution method. Format: functional. The essentials: as §1
Experiment [7] has as its system Klebsiella oxytoca. Put plainly: Antibacterial activity against Klebsiella oxytoca assessed as growth inhibition after 18 to 22 hrs by broth microdilution method. The experiment is classed as functional. Summed up:
(§2)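 Bacterial isolates subcultured for purity, identified conventionally. Broth microdilution per NCCLS in Mueller-Hinton II broth; plates with growth control (no compound) and medium-only control, incubated 18-22 h at 35 °C. MIC taken as lowest concentration giving complete growth inhibition by unaided eye.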

The subject of experiment [8] is Proteus mirabilis. Put plainly: Antibacterial activity against Proteus mirabilis assessed as growth inhibition after 18 to 22 hrs by broth microdilution method. The experiment is classed as functional. Summed up:
as §2

The test system of experiment [9] is Enterobacter sp. In words: Antibacterial activity against Enterobacter spp. assessed as growth inhibition after 18 to 22 hrs by broth microdilution method. Format: functional. The essentials: as §2
Experiment [10] concerns Escherichia coli. In words: Antibacterial activity against Escherichia coli assessed as growth inhibition after 18 to 22 hrs by broth microdilution method. The experiment is classed as functional. Summed up:
as §2

Experiment [11] has as its system Enterococcus faecalis. Put plainly: Antibacterial activity against […] assessed as growth inhibition after 18 to 22 hrs by broth microdilution method. The experiment is classed as functional. Summed up: as §2
The subject of experiment [12] is Staphylococcus warneri. Put plainly: Antibacterial activity against Staphylococcus warneri assessed as growth inhibition after 18 to 22 hrs by broth microdilution method. Format: functional. Summed up: as §2
The subject of experiment [13] is Staphylococcus aureus. Put plainly: Antibacterial activity against Staphylococcus aureus assessed as growth inhibition after 18 to 22 hrs by broth microdilution method. The experiment is classed as functional. Summed up:
as §2

In experiment [14] the test system is Streptococcus alpha-hemolyticus. Put plainly: Antibacterial activity against Streptococcus alpha-hemolyticus assessed as growth inhibition after 18 to 22 hrs by broth microdilution method.

As to `CCCCC/C(C)=N/Nc1nc(-c2ccc(Cl)cc2Cl)cs1`, the minimal inhibitory concentration (MIC) in experiment [1] was 16 µg/mL (≈ 44.9 µM); in [2], 16 µg/mL (≈ 44.9 µM); in experiment [3] it was 4 µg/mL (≈ 11.2 µM); in [4], 4 µg/mL (≈ 11.2 µM); in experiment [5], 2 µg/mL (≈ 5.61 µM); in experiment [6] it was 2 µg/mL (≈ 5.61 µM). Besides, the MIC in experiment [7], in experiment [8], in experiment [9], in [10], in [11] and in [12] was more than 256 µg/mL in each case. The MIC in [13] and in experiment [14] was more than 256 µg/mL throughout.
Turning to `C/C(CC(C)C)=N\Nc1nc(-c2ccc(Cl)cc2Cl)cs1`, the MIC in experiment [1] was determined as 256 µg/mL (≈ 748 µM); in [2], 256 µg/mL (≈ 748 µM); in [3] it was 256 µg/mL (≈ 748 µM); in [4], 256 µg/mL (≈ 748 µM); in experiment [5], 128 µg/mL (≈ 374 µM); in [6], 256 µg/mL (≈ 748 µM). Further, the MIC in experiment [7], in [8], in experiment [9], in experiment [10], in experiment [11] and in [12] was more than 256 µg/mL throughout. Also, the MIC in [13] and in [14] was more than 256 µg/mL in each case.
Regarding `C=CCC/C(C)=N/Nc1nc(-c2ccc(Cl)cc2Cl)cs1`, the minimum inhibitory concentration (MIC) is 256 µg/mL (≈ 752 µM) in experiment [1]; 256 µg/mL (≈ 752 µM) in [2]; 8 µg/mL (≈ 23.5 µM) in experiment [3]; 8 µg/mL (≈ 23.5 µM) in [4]; 4 µg/mL (≈ 11.8 µM) in experiment [5]; 2 µg/mL (≈ 5.88 µM) in experiment [6]. Moreover, the MIC in experiment [7], in experiment [8], in experiment [9], in experiment [10], in experiment [11] and in experiment [12] was more than 256 µg/mL each time. Moreover, the MIC in experiment [13] and in experiment [14] was more than 256 µg/mL throughout.
With `CCCC/C(CC)=N/Nc1nc(-c2ccc(Cl)cc2Cl)cs1`, the MIC came out at 8 µg/mL (≈ 22.5 µM) in experiment [1]; 8 µg/mL (≈ 22.5 µM) in experiment [2]; 4 µg/mL (≈ 11.2 µM) in experiment [3]; 4 µg/mL (≈ 11.2 µM) in experiment [4]; 4 µg/mL (≈ 11.2 µM) in experiment [5]; 2 µg/mL (≈ 5.61 µM) in experiment [6]. In addition, the MIC in [7], in experiment [8], in experiment [9], in [10], in experiment [11] and in experiment [12] was more than 256 µg/mL in each case. The MIC in experiment [13] and in [14] was more than 256 µg/mL throughout.
For `CCCCCC/C(C)=N/Nc1nc(-c2ccc(Cl)cc2Cl)cs1`, the MIC in [1] worked out at 32 µg/mL (≈ 86.4 µM); in [2], 32 µg/mL (≈ 86.4 µM); in experiment [3], 4 µg/mL (≈ 10.8 µM); in experiment [4], 4 µg/mL (≈ 10.8 µM); in experiment [5] it was 4 µg/mL (≈ 10.8 µM); in experiment [6], 2 µg/mL (≈ 5.4 µM). For the same compound, the MIC in [7], in experiment [8], in [9], in experiment [10], in experiment [11] and in experiment [12] was more than 256 µg/mL in each case. Further, the MIC in experiment [13] and in [14] was more than 256 µg/mL each time.
On to `CC(C)(O/N=C(\C(=O)N[C@@H]1C(=O)N2C(C(=O)[O-])=C(C[n+]3ccccc3)CS[C@H]12)c1csc(N)n1)C(=O)O` [CEFTAZIDIME], for which the MIC was found to be 8 µg/mL (≈ 14.6 µM) in experiment [7]; 8 µg/mL (≈ 14.6 µM) in [8]; 8 µg/mL (≈ 14.6 µM) in experiment [9]; 4 µg/mL (≈ 7.32 µM) in [10]; 4 µg/mL (≈ 7.32 µM) in [11]; 4 µg/mL (≈ 7.32 µM) in [12]. Besides, the MIC in experiment [13] was found to be 2 µg/mL (≈ 3.66 µM); in experiment [14] it was 4 µg/mL (≈ 7.32 µM).
In the case of `OC(Cn1cncn1)(Cn1cncn1)c1ccc(F)cc1F` [FLUCONAZOLE], the MIC in [1], in [2], in experiment [3], in experiment [4], in experiment [5] and in [6] was 4 µg/mL (≈ 13.1 µM) in each case.
Turning to `COC1=CC(=O)C[C@@H](C)[C@]12Oc1c(Cl)c(OC)cc(OC)c1C2=O` [GRISEOFULVIN], the minimal inhibitory concentration (MIC) in experiment [1] stood at 8 µg/mL (≈ 22.7 µM); in experiment [2] it was 8 µg/mL (≈ 22.7 µM); in experiment [3], 8 µg/mL (≈ 22.7 µM); in experiment [4], 8 µg/mL (≈ 22.7 µM); in [5] it was 4 µg/mL (≈ 11.3 µM); in [6], 4 µg/mL (≈ 11.3 µM).
